Here are results for 37 sequences from the array DNA melting data of Ke et al. (doi:10.1101/2024.01.08.574731).

A short description of data set [1]: folding enthalpy; higher = less favourable; fluorescence melt of hairpins on a sequencing array, two-state fit. Particulars: sodium 0.088 M. The procedure, abridged: (§1)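 Library hairpins on a sequenced MiSeq flow cell carried annealed Cy3 and quencher oligos, and their Cy3 fluorescence was imaged in 50 mM Na-HEPES pH 8.0 with 25 mM NaCl, in 2.5 °C steps up to 60 °C. Signals were normalised to Cy3 before quenching and to control constructs. Melting temperature and folding enthalpy were obtained from bootstrapped two-state fits, combined by inverse-variance weighting across four replicates, and the fitted temperatures were then raised by 9.35 °C to match UV melts.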

The nature of data set [2]: melting temperature; fluorescence melt of hairpins on a sequencing array, two-state fit, raised by 9.35 °C to match UV melts. As to conditions: sodium 0.088 M. The procedure, abridged:
as §1

For the sequence GCTCATCGAAAGATCAGC (((.(((....))).))), the folding enthalpy in data set [1] was -29.6 kcal/mol. The Tm in data set [2] stood at 34.7 °C.
On the same counts, the results for GCTCATGGAAACACGAGC ((((.((....)).)))) are -38.1 kcal/mol and 42.6 °C.
As to GCTCATGGAAACATGAAC (.(((((....))))).), in data set [1], the folding enthalpy is -18.3 kcal/mol. Also, the Tm in data set [2] came to 35.7 °C.
On the same counts, the results for GCTCATGGAAACATGAGC (((((((....))))))) are -33 kcal/mol and 67.6 °C.
On the same counts, the results for GCTCCAGAAATGGAGC ((((((....)))))) are -32 kcal/mol and 65.8 °C.
On the same counts, the results for GCTCCAGGAAACTAGAGC ((((.((....)).)))) are -25.4 kcal/mol and 36.5 °C.
For the sequence GCTCCATCGAAAGATAGC (((..(((....)))))), the folding enthalpy in data set [1] was -10.7 kcal/mol. The Tm in data set [2] came to 24.6 °C.
Turning to GCTCCCGAAAGGGACAGC ((((((....)))..))), the folding enthalpy in data set [1] was -12.6 kcal/mol. The Tm in data set [2] came to 44.7 °C.
Taken in the same sequence, the figures for GCTCCCGAAAGGGGAAGC ((((((....)))..))) were -19.2 kcal/mol and 50 °C.
On to GCTCCCGAAAGGGGTAGC ((((((....)))..))), for which the folding enthalpy in data set [1] was -18.1 kcal/mol. Moreover, in data set [2], the Tm was 48.7 °C.
Taken in the same sequence, the figures for GCTCCGCGAAAGCAAAGC (((..((....))..))) were -11 kcal/mol and 31.5 °C.
For GCTCCGCGAAAGCCAAGC (((..((....))..))), the folding enthalpy in data set [1] is -8.28 kcal/mol. In data set [2], the Tm amounted to 26.1 °C.
Taken in the same sequence, the figures for GCTCCGCGAAAGCGAGC (((.(((....)))))) were -20.6 kcal/mol and 61.7 °C.
On the same counts, the results for GCTCCGCGAAAGCGTCGC ((..(((....)))..)) are -15.9 kcal/mol and 35.2 °C.
Taken in the same sequence, the figures for GCTCCGCGAAAGCGTGGC ((..(((....)))..)) were -15.7 kcal/mol and 50.1 °C.
Consider GCTCCGCGAAAGCGTTGC ((..(((....)))..)), for which the folding enthalpy in data set [1] is -14.2 kcal/mol. Besides, the Tm in data set [2] worked out at 40.4 °C.
In the case of GCTCCGCGAAAGCTGTGC ((.(.((....)).).)), the folding enthalpy in data set [1] was -14.9 kcal/mol. Further, in data set [2], the Tm was 41.2 °C.
Regarding GCTCCGGGAAACCAGAGC ((((.((....)).)))), the folding enthalpy in data set [1] was -31.9 kcal/mol. The Tm in data set [2] worked out at 47 °C.
GCTCCGGGAAACTGGAGC (((((.(....).))))): in data set [1], the folding enthalpy was -45.7 kcal/mol. The Tm in data set [2] came out at 60.1 °C.
As to GCTCCGGGAAACTGGGGC ((.((.(....).)).)), in data set [1], the folding enthalpy is -33.9 kcal/mol. Also, in data set [2], the Tm turned out to be 48.1 °C.
Taken in the same sequence, the figures for GCTCGAGGAAACTTGAGC ((((.((....)).)))) were -37.8 kcal/mol and 50.8 °C.
GCTCGCGAAAGCGGCAGC ((((((....)))..))): the folding enthalpy in data set [1] is -12.2 kcal/mol. Further, the Tm in data set [2] was 48.9 °C.
Take GCTCGCTCGAAAGAGAGC (((..(((....)))))): the folding enthalpy in data set [1] was -20.8 kcal/mol. In addition, the Tm in data set [2] was found to be 48.6 °C.
For the sequence GCTCGGACGAAAGTCAGC (((..(((....)))))), the folding enthalpy in data set [1] is -12.3 kcal/mol. Moreover, the Tm in data set [2] was found to be 39.1 °C.
Taken in the same sequence, the figures for GCTCGGCGAAAGCACAGC (((..((....))..))) were -12.2 kcal/mol and 51.2 °C.
As to GCTCGGCGAAAGCATAGC (((..((....))..))), the folding enthalpy in data set [1] is -12.3 kcal/mol. The Tm in data set [2] worked out at 44 °C.
For GCTCGGCGAAAGCCAGGC ((..(((....)))..)), in data set [1], the folding enthalpy was -12.6 kcal/mol. The Tm in data set [2] amounted to 58.8 °C.
Take GCTCGGCGAAAGCCTCGC ((..(((....)))..)): in data set [1], the folding enthalpy is -14.4 kcal/mol. Moreover, the Tm in data set [2] worked out at 48.7 °C.
On the same counts, the results for GCTCGGCGAAAGCGAAGC (((..((....))..))) are -13.1 kcal/mol and 47.2 °C.
Taken in the same sequence, the figures for GCTCGGCGAAAGCGGCGC ((.(.((....)).).)) were -15.8 kcal/mol and 54 °C.
GCTCGGCGAAAGCTGGGC ((.(.((....)).).)): in data set [1], the folding enthalpy is -26.2 kcal/mol. In addition, in data set [2], the Tm amounted to 60.9 °C.
On the same counts, the results for GCTCGGGGAAACTCGAGC (((((.(....).))))) are -44.2 kcal/mol and 58.5 °C.
On the same counts, the results for GCTCGTGGAAACGTGAGC ((((..(....)..)))) are -21.3 kcal/mol and 46.2 °C.
Taken in the same sequence, the figures for GCTCTACCGAAAGGTAGC (((..(((....)))))) were -9.29 kcal/mol and 31.3 °C.
For GCTCTACGAAAGTAAGC (((.(((....)))))), in data set [1], the folding enthalpy was -18.8 kcal/mol. The Tm in data set [2] is 38.7 °C.
Taken in the same sequence, the figures for GCTCTACGAAAGTATAGC (((.(((....))).))) were -29.7 kcal/mol and 42.5 °C.
Regarding GCTCTAGGAAACTAGAAC (.(((((....))))).), the folding enthalpy in data set [1] was -14.2 kcal/mol. Besides, the Tm in data set [2] came out at 29.7 °C.
